Results on 27 molecules are retold here after ChEMBL document CHEMBL3396970, “Synthesis and biological evaluation of novel 2,3-disubstituted quinoxaline derivatives as antileishmanial and antitrypanosomal agents” (Eur J Med Chem, 2015).

Data set [1] in a line: Selectivity ratio of CC50 to IC50 for promastigote stage of Leishmania amazonensis WHOM/BR/75/JOSEFA. More on the design: reference not given here.
In data set [2] the test system is Trypanosoma cruzi. Briefly: Antitrypanosomal activity against trypomastigote stage of Trypanosoma cruzi Y infected in monkey LLC-MK2 cells after 96 hrs by Pizzi-Brener method. It is filed as functional, organism-based.
Data set [3] is described as follows: Selectivity ratio of CC50 for monkey LLC-MK2 cells to EC50 for trypomastigote stage of Trypanosoma cruzi Y. The following applies: read-out: Ratio CC50/EC50. It is filed as ADME, cell-based.
A short description of data set [4]: Selectivity ratio of CC50 for monkey LLC-MK2 cells to IC50 for epimastigote stage of epimastigote stage of Trypanosoma cruzi Y. It is filed as ADME, cell-based. Particulars: read-out: Ratio CC50/IC50.
Data set [5] has as its system Trypanosoma cruzi. The data set can be described thus: Antitrypanosomal activity against epimastigote stage of Trypanosoma cruzi Y after 96 hrs by hemocytometry. It is filed as functional, organism-based. The gist of the method: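 Log-phase parasites (promastigotes 3-day, Warren's medium + 10% FBS, 25°C; epimastigotes 4-day, LIT + 10% FBS, 28°C) seeded at 1 × 10^6 cells/mL with compound (0.1-100 µM; DMSO ≤1%). Promastigotes read at 72 h, epimastigotes at 96 h, by hemocytometer counting. IC50 by nonlinear regression.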

Another data set concerns Leishmania amazonensis. The data set can be described thus: Antileishmanial activity against promastigote stage of Leishmania amazonensis WHOM/BR/75/JOSEFA after 72 hrs by hemocytometry. It is filed as functional, organism-based.
Data set [6] in a line: Selectivity ratio of CC50 for mouse J774A1 cells to IC50 for promastigote stage of Leishmania amazonensis WHOM/BR/75/JOSEFA. Format: ADME, cell-based, J774.A1. The following applies: read-out: Ratio CC50/IC50.
Data set [7] can be described thus: Selectivity ratio of CC50 for monkey LLC-MK2 cells to IC50 for epimastigote stage of epimastigote stage of Trypanosoma cruzi Y.

The structures appear in SMILES notation. Where only a bound is given, the exact number is not on record here.

Broadly, the EC50 is the midpoint of the concentration-response curve. As usually defined, the IC50 is the concentration that inhibits the measured activity by half. Take `CS/C(=C/[N+](=O)[O-])Nc1ccc(N(C)C)cc1`: the selectivity ratio in data set [1] is 18.9; in data set [3], 6; in data set [4], 6.6; in data set [6] it was 18.9; in data set [7] it was 6.6. Besides, the EC50 in the data set on Trypanosoma cruzi [2] stood at 35 µM. Besides, the values for the concentration for half-maximal inhibition (IC50) in the data set with Trypanosoma cruzi [5] and with Leishmania amazonensis were 31.8 µM and 52.8 µM, respectively.
With `c1ccc(-c2nc3ccccc3nc2-c2ccc(OCCN3CCCCC3)cc2)cc1`, the selectivity ratio is 29.6 in data set [1]; 1.8 in data set [3]; 1.8 in data set [4]; 29.6 in data set [6]; 1.8 in data set [7]. In addition, the EC50 in the data set on Trypanosoma cruzi [2] stood at 20.3 µM. The IC50 in the data set with Trypanosoma cruzi [5] came to 21.4 µM; with Leishmania amazonensis it was 1.9 µM.
As to `Clc1cc2nc(-c3ccccc3)c(-c3ccccc3)nc2cc1Cl`, the selectivity ratio stood at 38.5 in data set [1], 8.7 in data set [4], 38.5 in data set [6] and 8.7 in data set [7]. This molecule had an EC50 in the data set on Trypanosoma cruzi [2] of over 50 µM. The figures for the IC50 in the data set on Trypanosoma cruzi [5] and with Leishmania amazonensis were 54 µM and 5.3 µM, respectively.
For the molecule `Cc1ccc(-c2nc3cc(Cl)c(Cl)cc3nc2-c2ccccc2)cc1`, the selectivity ratio in data set [1] amounted to 3.2; in data set [4], 1.3; in data set [6] it was 3.2; in data set [7] it was 1.3. Moreover, the EC50 in the data set on Trypanosoma cruzi [2] was over 50 µM. In addition, the IC50 in the data set on Trypanosoma cruzi [5] amounted to 83.4 µM; in the data set with Leishmania amazonensis it was 22.2 µM.
As for `Oc1ccc(-c2nc3ccccc3nc2-c2ccc(OCCN3CCCCC3)cc2)cc1`, the selectivity ratio in data set [1] was determined as 8.2; in data set [4] it was 1; in data set [6] it was 8.2; in data set [7], 1. Further, the EC50 in the data set on Trypanosoma cruzi [2] was over 50 µM. Moreover, the IC50 in the data set with Trypanosoma cruzi [5] is 39.2 µM; in the data set on Leishmania amazonensis, 5.7 µM.
With `COc1ccc2nc(S(C)(=O)=O)c(Cl)nc2c1`, the selectivity ratio came out at 7.6 in data set [1]; 2.4 in data set [3]; 7.5 in data set [4]; 7.6 in data set [6]; 7.5 in data set [7]. In the data set on Trypanosoma cruzi [2], this molecule yielded an EC50 of 9.8 µM. The IC50 turned out to be 3.1 µM in the data set on Trypanosoma cruzi [5] and 2.9 µM in the data set on Leishmania amazonensis.
`COc1ccc2nc(N(C)C)c(SC)nc2c1`: the selectivity ratio in data set [1] turned out to be 5.9; in data set [4], 6.2; in data set [6], 5.9; in data set [7], 6.2. The molecule further had an EC50 with Trypanosoma cruzi [2] of over 50 µM. The IC50 is 83.6 µM with Trypanosoma cruzi [5] and 42.8 µM in the data set with Leishmania amazonensis.
In the case of `CCCCNc1nc2ccc(OC)cc2nc1SC`, the selectivity ratio was found to be 2.1 in data set [1], 3.1 in data set [4], 2.1 in data set [6] and 3.1 in data set [7]. The same molecule returned an EC50 in the data set on Trypanosoma cruzi [2] of over 50 µM. Moreover, the IC50 is 86.7 µM in the data set on Trypanosoma cruzi [5] and 35.2 µM with Leishmania amazonensis.
Turning to `CCCCNc1nc2ccccc2nc1SC`, the selectivity ratio was 1.9 in data set [1], 1.2 in data set [4], 1.9 in data set [6] and 1.2 in data set [7]. Besides, in the data set on Trypanosoma cruzi [2], the EC50 was over 50 µM. Besides, the IC50 with Trypanosoma cruzi [5] was 93.1 µM; in the data set on Leishmania amazonensis, 75.9 µM.
With `COc1ccc2nc(NC3CCCCC3)c(SC)nc2c1`, the selectivity ratio in data set [1] was determined as 1.2; in data set [4], 8.5; in data set [6], 1.2; in data set [7] it was 8.5. The molecule further yielded an EC50 in the data set with Trypanosoma cruzi [2] of over 50 µM. Also, the IC50 was 30.5 µM in the data set with Trypanosoma cruzi [5] and 29.8 µM in the data set on Leishmania amazonensis.
As for `CCCCNc1nc2cc(OC)ccc2nc1SC`, the selectivity ratio is 3.5 in data set [1], 1.1 in data set [4], 3.5 in data set [6] and 1.1 in data set [7]. For the same molecule, the EC50 in the data set on Trypanosoma cruzi [2] is over 50 µM. Further, the IC50 in the data set on Trypanosoma cruzi [5] stood at 69.2 µM; in the data set with Leishmania amazonensis, 30.2 µM.
As to `COc1ccc2nc(SC)c(NCC(C)C)nc2c1`, the selectivity ratio is 4.7 in data set [1], 0.7 in data set [4], 4.7 in data set [6] and 0.7 in data set [7]. In addition, the EC50 in the data set on Trypanosoma cruzi [2] was over 50 µM. Moreover, the IC50 worked out at 95.7 µM in the data set with Trypanosoma cruzi [5] and 26.9 µM in the data set with Leishmania amazonensis.
In the case of `COc1ccc2nc(SC)c(NCCC(C)C)nc2c1`, the selectivity ratio in data set [1] was 3.3; in data set [4], 0.7; in data set [6], 3.3; in data set [7], 0.7. Moreover, the EC50 with Trypanosoma cruzi [2] is over 50 µM. Further, the results for the IC50 in the data set on Trypanosoma cruzi [5] and in the data set with Leishmania amazonensis were 79.6 µM and 27.1 µM, respectively.
Take `CCCCNc1nc2cc(Br)ccc2nc1SC`: the selectivity ratio in data set [1] came to 5.1; in data set [4], 0.9; in data set [6], 5.1; in data set [7] it was 0.9. Moreover, the EC50 in the data set on Trypanosoma cruzi [2] is over 50 µM. For the same molecule, the results for the 50% inhibitory concentration (IC50) in the data set with Trypanosoma cruzi [5] and in the data set on Leishmania amazonensis were 41.8 µM and 25.2 µM, respectively.
Regarding `COc1ccc2nc(NCC(C)C)c(SC)nc2c1`, the selectivity ratio was 6.7 in data set [1], 1 in data set [4], 6.7 in data set [6] and 1 in data set [7]. In the data set on Trypanosoma cruzi [2], this molecule yielded an EC50 of over 50 µM. The IC50 was found to be 69.9 µM with Trypanosoma cruzi [5] and 27.6 µM in the data set on Leishmania amazonensis.
`CCCCNc1nc2cc(Cl)ccc2nc1SC`: the selectivity ratio was 4.6 in data set [1], 1 in data set [4], 4.6 in data set [6] and 1 in data set [7]. In the data set on Trypanosoma cruzi [2], the EC50 was over 50 µM. Further, the IC50 in the data set with Trypanosoma cruzi [5] worked out at 63.6 µM; with Leishmania amazonensis, 24.4 µM.
Consider `COc1ccc2nc(N(C)C)c(S(C)(=O)=O)nc2c1`, for which the selectivity ratio in data set [1] amounted to 4.5; in data set [4], 6.8; in data set [6], 4.5; in data set [7], 6.8. The EC50 in the data set on Trypanosoma cruzi [2] was over 50 µM. Also, the IC50 with Trypanosoma cruzi [5] stood at 25.2 µM; in the data set on Leishmania amazonensis, 35.9 µM.
As for `CCCCNc1nc2ccccc2nc1S(C)(=O)=O`, the selectivity ratio worked out at 11.4 in data set [1]; 1.5 in data set [3]; 5.5 in data set [4]; 11.4 in data set [6]; 5.5 in data set [7]. The EC50 in the data set with Trypanosoma cruzi [2] came to 15.7 µM. Further, the IC50 with Trypanosoma cruzi [5] was found to be 4.4 µM; in the data set with Leishmania amazonensis, 2.9 µM.
Regarding `CS(=O)(=O)c1nc2ccccc2nc1NCCO`, the selectivity ratio worked out at 13 in data set [1]; 0.8 in data set [3]; 4.4 in data set [4]; 13 in data set [6]; 4.4 in data set [7]. The molecule also had an EC50 with Trypanosoma cruzi [2] of 22.6 µM. The IC50 was 4.2 µM with Trypanosoma cruzi [5] and 2.9 µM in the data set with Leishmania amazonensis.
For the molecule `CCCCNc1nc2cc(OC)ccc2nc1S(C)(=O)=O`, the selectivity ratio amounted to 5.5 in data set [1]; 2.1 in data set [3]; 1.6 in data set [4]; 5.5 in data set [6]; 1.6 in data set [7]. The 50% effective concentration (EC50) with Trypanosoma cruzi [2] turned out to be 41.2 µM. The IC50 was found to be 55.3 µM with Trypanosoma cruzi [5] and 32.2 µM in the data set on Leishmania amazonensis.
Regarding `COc1ccc2nc(S(C)(=O)=O)c(NCCO)nc2c1`, the selectivity ratio is 3.7 in data set [1], 2.6 in data set [4], 3.7 in data set [6] and 2.6 in data set [7]. Also, the EC50 in the data set with Trypanosoma cruzi [2] was over 50 µM. In addition, the figures for the IC50 in the data set with Trypanosoma cruzi [5] and in the data set on Leishmania amazonensis were 90.9 µM and 69.2 µM, respectively.
`COc1ccc2nc(S(C)(=O)=O)c(NC3CCCCC3)nc2c1`: the selectivity ratio in data set [1] was found to be 6.5; in data set [3] it was 3.3; in data set [4] it was 2.7; in data set [6], 6.5; in data set [7], 2.7. Further, the EC50 in the data set on Trypanosoma cruzi [2] came out at 23.6 µM. Moreover, the results for the concentration for half-maximal inhibition (IC50) with Trypanosoma cruzi [5] and in the data set on Leishmania amazonensis were 29.1 µM and 14.7 µM, respectively.
In the case of `COc1ccc2nc(S(C)(=O)=O)c(NCCC(C)C)nc2c1`, in the data set on Trypanosoma cruzi [2], the EC50 stood at 22.9 µM. The selectivity ratio amounted to 4.2 in data set [3], 2.6 in data set [4] and 5 in data set [6]. The IC50 amounted to 38 µM with Trypanosoma cruzi [5] and 21.2 µM in the data set with Leishmania amazonensis.
Turning to `COc1ccc2nc(-c3ccccc3)c(NCCN3CCCCC3)nc2c1`, the selectivity ratio in data set [1] was 0.9; in data set [4], 3.8; in data set [6], 0.9; in data set [7], 3.8. In the data set on Trypanosoma cruzi [2], this molecule returned an EC50 of over 50 µM. For the same molecule, the IC50 was determined as 47.6 µM in the data set on Trypanosoma cruzi [5] and 50.3 µM in the data set with Leishmania amazonensis.
With `CCCCNc1nc2cc(OC)ccc2nc1Cl`, the selectivity ratio in data set [1] worked out at 4.4; in data set [4], 7.9; in data set [6] it was 4.4; in data set [7] it was 7.9. Further, in the data set with Trypanosoma cruzi [2], the EC50 was over 50 µM. Besides, the IC50 is 49.5 µM in the data set with Trypanosoma cruzi [5] and 36.2 µM in the data set on Leishmania amazonensis.
With `CCCCNc1nc2ccc(OC)cc2nc1NCCCC`, the selectivity ratio in data set [1] was found to be 4.3; in data set [4], 3.2; in data set [6] it was 4.3; in data set [7] it was 3.2. In the data set with Trypanosoma cruzi [2], this molecule returned an EC50 of over 50 µM. Moreover, the IC50 stood at 29.4 µM in the data set on Trypanosoma cruzi [5] and 20.9 µM in the data set with Leishmania amazonensis.
For the molecule `CCCCNc1nc2ccc(OC)cc2nc1NCc1ccccc1`, the selectivity ratio in data set [1] was 3.6; in data set [4] it was 0.6; in data set [6], 3.6; in data set [7], 0.6. In the data set with Trypanosoma cruzi [2], this molecule had an EC50 of over 50 µM. Also, the IC50 in the data set on Trypanosoma cruzi [5] was 38.4 µM; in the data set with Leishmania amazonensis, 13.6 µM.
